Experimental data from ChEMBL document CHEMBL4316612, “Synthesis of novel dihydrotriazine derivatives bearing 1,3-diaryl pyrazole moieties as potential antibacterial agents” (Bioorg Med Chem Lett, 2019).
Values after ≈ are worked out from the molar mass of the structure shown.

Assays:
Assay type in all cases: functional
[1] = tested on: Streptococcus mutans; experiment: Antibacterial activity against Streptococcus mutans 3289 after 24 hrs by microtiter ELISA; settings: Streptococcus mutans, 3289, 24 h
How it was run: (§1)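 Two-fold serial broth dilution in Mueller-Hinton broth, final 64-0.25 µg/mL; compounds in DMSO (final ≤0.05%). Mid-log cultures diluted 1000-fold, inoculum 10^5 CFU/mL; oxacillin and norfloxacin as positive controls. After 24 h at 37 °C, growth read at 650 nm on a microtiter ELISA reader; MIC = lowest level giving complete growth inhibition. Run three times.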

[2] = tested on: Staphylococcus aureus; experiment: Antibacterial activity against quinolone-resistant Staphylococcus aureus CCARM 3519 after 24 hrs by microtiter ELISA; settings: CCARM 3519, 24 h
How it was run: (§2)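 Broth microdilution MIC. Bacteria grown to mid-log phase in Mueller-Hinton broth, diluted 1000-fold, and inoculated at 10^5 CFU/mL. Compounds in DMSO (final ≤0.05%) were given as two-fold serial dilutions, final 64-0.25 µg/mL. Plates were incubated 24 h at 37 °C and growth read at 650 nm. MIC is the lowest concentration giving complete growth inhibition. Three independent experiments; oxacillin and norfloxacin served as positive controls.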

[3] = tested on: Staphylococcus aureus; experiment: Antibacterial activity against methicillin-resistant Staphylococcus aureus CCARM 3167 after 24 hrs by microtiter ELISA; settings: CCARM 3167, 24 h; how it was run: as §2
[4] = tested on: Staphylococcus aureus; experiment: Antibacterial activity against quinolone-resistant Staphylococcus aureus CCARM 3505 after 24 hrs by microtiter ELISA; settings: CCARM 3505, 24 h; how it was run: as §2
[5] = tested on: Staphylococcus aureus; experiment: Antibacterial activity against Staphylococcus aureus RN4220 after 24 hrs by microtiter ELISA; settings: RN4220, 24 h; how it was run: as §2
[6] = tested on: Staphylococcus aureus; experiment: Antibacterial activity against methicillin-resistant Staphylococcus aureus CCARM 3506 after 24 hrs by microtiter ELISA; settings: CCARM 3506, 24 h; how it was run: as §2
[7] = tested on: Escherichia coli; experiment: Antibacterial activity against Escherichia coli KCTC 1924 after 24 hrs by microtiter ELISA; settings: KCTC 1924, 24 h; how it was run: as §1
[8] = tested on: Candida albicans; experiment: Antifungal activity against Candida albicans 7535 after 24 hrs by microtiter ELISA; settings: Candida albicans, 7535, 24 h; how it was run: as §1

Compound	MIC [1] [µg/mL]	MIC [2] [µg/mL]	MIC [3] [µg/mL]	MIC [4] [µg/mL]	MIC [5] [µg/mL]	MIC [6] [µg/mL]	MIC [7] [µg/mL]	MIC [8] [µg/mL]
COc1c(N2CCNC(C)C2)c(F)cc2c(=O)c(C(=O)O)cn(C3CC3)c12 (stereo not given) [GATIFLOXACIN]	0.25 (≈ 0.666 µM)	4 (≈ 10.7 µM)	2 (≈ 5.33 µM)	8 (≈ 21.3 µM)	0.25 (≈ 0.666 µM)	2 (≈ 5.33 µM)	2 (≈ 5.33 µM)	
COc1cccc(-c2nn(-c3ccc([N+](=O)[O-])cc3[N+](=O)[O-])cc2C2N=C(N)NC(N(C)C)=N2)c1 (stereo not given)	64 (≈ 133 µM)	64 (≈ 133 µM)	32 (≈ 66.7 µM)	64 (≈ 133 µM)	32 (≈ 66.7 µM)	32 (≈ 66.7 µM)	32 (≈ 66.7 µM)	32 (≈ 66.7 µM)
Cc1ccc(-c2nn(-c3ccc([N+](=O)[O-])cc3[N+](=O)[O-])cc2C2N=C(N)NC(N(C)C)=N2)cc1 (stereo not given)	16 (≈ 34.5 µM)	16 (≈ 34.5 µM)	8 (≈ 17.3 µM)	8 (≈ 17.3 µM)	16 (≈ 34.5 µM)	8 (≈ 17.3 µM)	16 (≈ 34.5 µM)	64 (≈ 138 µM)
COc1c(N2C[C@@H]3CCCN[C@@H]3C2)c(F)cc2c(=O)c(C(=O)O)cn(C3CC3)c12 [MOXIFLOXACIN]	0.25 (≈ 0.623 µM)	4 (≈ 9.96 µM)			0.25 (≈ 0.623 µM)			
Cc1ccc(-c2nn(-c3ccccc3)cc2C2N=C(N)NC(N3CCOCC3)=N2)cc1 (stereo not given)	64 (≈ 154 µM)	64 (≈ 154 µM)	32 (≈ 77 µM)	64 (≈ 154 µM)	64 (≈ 154 µM)	32 (≈ 77 µM)	64 (≈ 154 µM)	64 (≈ 154 µM)
CCC(C)n1ncn(-c2ccc(N3CCN(c4ccc(OCC5COC(Cn6cncn6)(c6ccc(Cl)cc6Cl)O5)cc4)CC3)cc2)c1=O (stereo not given) [ITRACONAZOLE]								0.6 (≈ 0.85 µM)
CCn1cc(C(=O)O)c(=O)c2cc(F)c(N3CCNCC3)cc21 [NORFLOXACIN]		> 64	8 (≈ 25.1 µM)	> 64		4 (≈ 12.5 µM)		
CN(C)C1=NC(c2cn(-c3ccccc3)nc2-c2ccc(Cl)cc2)N=C(N)N1 (stereo not given)	32 (≈ 81.2 µM)	16 (≈ 40.6 µM)	16 (≈ 40.6 µM)	16 (≈ 40.6 µM)	8 (≈ 20.3 µM)	8 (≈ 20.3 µM)	8 (≈ 20.3 µM)	8 (≈ 20.3 µM)
CN(C)C1=NC(c2cn(-c3ccccc3)nc2-c2cccc(Cl)c2)N=C(N)N1 (stereo not given)	16 (≈ 40.6 µM)	32 (≈ 81.2 µM)	16 (≈ 40.6 µM)	32 (≈ 81.2 µM)	4 (≈ 10.2 µM)	16 (≈ 40.6 µM)	8 (≈ 20.3 µM)	8 (≈ 20.3 µM)
CN(C)C1=NC(c2cn(-c3ccccc3)nc2-c2ccccc2)N=C(N)N1 (stereo not given)	> 64	64 (≈ 178 µM)	32 (≈ 89 µM)	32 (≈ 89 µM)	32 (≈ 89 µM)	32 (≈ 89 µM)	64 (≈ 178 µM)	> 64
NC1=NC(c2cn(-c3ccc([N+](=O)[O-])cc3[N+](=O)[O-])nc2-c2ccccc2[N+](=O)[O-])N=C(N2CCOCC2)N1 (stereo not given)	> 64	> 64	> 64	> 64	> 64	> 64	> 64	> 64
CN(C)C1=NC(c2cn(-c3ccc([N+](=O)[O-])cc3[N+](=O)[O-])nc2-c2ccccc2Br)N=C(N)N1 (stereo not given)	32 (≈ 60.6 µM)	64 (≈ 121 µM)	32 (≈ 60.6 µM)	32 (≈ 60.6 µM)	32 (≈ 60.6 µM)	32 (≈ 60.6 µM)	32 (≈ 60.6 µM)	64 (≈ 121 µM)
NC1=NC(c2cn(-c3ccccc3)nc2-c2ccc(Cl)cc2)N=C(N2CCOCC2)N1 (stereo not given)	32 (≈ 73.4 µM)	16 (≈ 36.7 µM)	16 (≈ 36.7 µM)	16 (≈ 36.7 µM)	16 (≈ 36.7 µM)	16 (≈ 36.7 µM)	16 (≈ 36.7 µM)	16 (≈ 36.7 µM)
OC(Cn1cncn1)(Cn1cncn1)c1ccc(F)cc1F [FLUCONAZOLE]								1 (≈ 3.27 µM)
CN(C)C1=NC(c2cn(-c3ccc([N+](=O)[O-])cc3[N+](=O)[O-])nc2-c2cccc(Cl)c2)N=C(N)N1 (stereo not given)	8 (≈ 16.5 µM)	16 (≈ 33.1 µM)	4 (≈ 8.27 µM)	4 (≈ 8.27 µM)	4 (≈ 8.27 µM)	4 (≈ 8.27 µM)	8 (≈ 16.5 µM)	8 (≈ 16.5 µM)
NC1=NC(c2cn(-c3ccc([N+](=O)[O-])cc3[N+](=O)[O-])nc2-c2ccccc2F)N=C(N2CCOCC2)N1 (stereo not given)	> 64	64 (≈ 126 µM)	64 (≈ 126 µM)	64 (≈ 126 µM)	64 (≈ 126 µM)	32 (≈ 62.8 µM)	64 (≈ 126 µM)	64 (≈ 126 µM)
CN(C)C1=NC(c2cn(-c3ccccc3)nc2-c2ccc(Br)cc2)N=C(N)N1 (stereo not given)	16 (≈ 36.5 µM)	16 (≈ 36.5 µM)	4 (≈ 9.13 µM)	16 (≈ 36.5 µM)	8 (≈ 18.3 µM)	4 (≈ 9.13 µM)	8 (≈ 18.3 µM)	8 (≈ 18.3 µM)
NC1=NC(c2cn(-c3ccccc3)nc2-c2cccc(Cl)c2)N=C(N2CCOCC2)N1 (stereo not given)	32 (≈ 73.4 µM)	16 (≈ 36.7 µM)	16 (≈ 36.7 µM)	16 (≈ 36.7 µM)	16 (≈ 36.7 µM)	16 (≈ 36.7 µM)	16 (≈ 36.7 µM)	16 (≈ 36.7 µM)
CN(C)C1=NC(c2cn(-c3ccc([N+](=O)[O-])cc3[N+](=O)[O-])nc2-c2ccc(Br)cc2)N=C(N)N1 (stereo not given)	16 (≈ 30.3 µM)	8 (≈ 15.1 µM)	8 (≈ 15.1 µM)	4 (≈ 7.57 µM)	8 (≈ 15.1 µM)	4 (≈ 7.57 µM)	8 (≈ 15.1 µM)	8 (≈ 15.1 µM)
CN(C)C1=NC(c2cn(-c3ccc([N+](=O)[O-])cc3[N+](=O)[O-])nc2-c2ccccc2F)N=C(N)N1 (stereo not given)	64 (≈ 137 µM)	64 (≈ 137 µM)	64 (≈ 137 µM)	64 (≈ 137 µM)	64 (≈ 137 µM)	32 (≈ 68.5 µM)	32 (≈ 68.5 µM)	32 (≈ 68.5 µM)
Cc1onc(-c2ccccc2)c1C(=O)N[C@@H]1C(=O)N2[C@@H]1SC(C)(C)[C@@H]2C(=O)O [OXACILLIN]		1 (≈ 2.49 µM)	> 64	1 (≈ 2.49 µM)		> 64		
